# Measured values published in ChEMBL document CHEMBL1122584 (1984).
# Peptide text beside a SMILES is read from it.
# Assays:
# Rattus norvegicus [1] = organism: Rattus norvegicus; test: Compound was evaluated for its glycogenolytic activity in normal male rats and the plasma glucose level was determined at 2 ug/100 g of body weight; format: functional, organism-based
# Procedure, shortened: (§1)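 Groups of five, anesthetized with sodium pentobarbital (6–7 mg/100 g), given peptide in saline s.c. (0.5 mL) 30 min later. Jugular blood was drawn at 15 min into EDTA, and plasma glucose was measured by glucose oxidase. Mean ± SD, n = 5.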
# Rattus norvegicus [2] = organism: Rattus norvegicus; test: (§2) Compound was evaluated for its glycogenolytic activity in normal male rats and the plasma glucose level was determined at 1 ug/100 g of body weight; format: functional, organism-based; procedure, shortened: as §1
# Rattus norvegicus [3] = organism: Rattus norvegicus; test: Potency of glycogenolytic activity was reported by four point assay; format: functional
# Rattus norvegicus [4] = organism: Rattus norvegicus; test: Compound was evaluated for its glycogenolytic activity in normal male rats and the plasma glucose level was determined at 4 ug/100 g of body weight; format: functional, organism-based
# Procedure, shortened: as §1, with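 “Male Charles River CD rats (175–350 g), fed and kept at 24 ± 2 °C under a 0500–1900 h light cycle for at least 1 week. Groups” for “Groups”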
# Rattus norvegicus [5] = organism: Rattus norvegicus; test: Compound was evaluated for its glycogenolytic activity in normal male rats and the plasma glucose level was determined at 12 ug/100 g of body weight; format: functional, organism-based
# Procedure, shortened: as §1, with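 “Male Charles River CD rats (175–350 g), fed and kept at 24 ± 2 °C under a 0500–1900 h light cycle for at least 1 week. Groups” for “Groups”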
# Rattus norvegicus [6] = organism: Rattus norvegicus; test: Compound was evaluated for its glycogenolytic activity in normal male rats and the plasma glucose level was determined at 6 ug/100 g of body weight; format: functional, organism-based
# Procedure, shortened: as §1, with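 “Male Charles River CD rats (175–350 g), fed and kept at 24 ± 2 °C under a 0500–1900 h light cycle for at least 1 week. Groups” for “Groups”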
# Rattus norvegicus [7] = organism: Rattus norvegicus; test: potency of glycogenolytic activity was reported by four point assay.; format: functional, organism-based
# Rattus norvegicus [8] = organism: Rattus norvegicus; test: Compound was evaluated for its glycogenolytic activity in normal male rats and the plasma glucose level was determined at 0.5 ug/100 g of body weight; format: functional, organism-based
# Rattus norvegicus [9] = organism: Rattus norvegicus; test: as §2; format: functional, organism-based; remark: listed apart in the source
# Procedure, shortened: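 Male Charles River CD rats (175–350 g), fed, anesthetized with sodium pentobarbital (6–7 mg/100 g), dosed subcutaneously 30 min later with peptide in saline (0.5 mL, gelatin-coated syringes), groups of five. Jugular blood drawn exactly 15 min post-injection into EDTA, and plasma glucose measured by glucose oxidase. Values are mean ± SD, n = 5.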
Molecule,Plasma glucose (Rattus norvegicus [1]) [mg 100ml-1],Plasma glucose (Rattus norvegicus [2]) [mg 100ml-1],Potency (Rattus norvegicus [3]) [%],Plasma glucose (Rattus norvegicus [4]) [mg 100ml-1],Plasma glucose (Rattus norvegicus [5]) [mg 100ml-1],Plasma glucose (Rattus norvegicus [6]) [mg 100ml-1],Potency (Rattus norvegicus [7]) [%],Plasma glucose (Rattus norvegicus [8]),Plasma glucose (Rattus norvegicus [9])
CSCC[C@H](NC(=O)[C@H](CC(C)C)NC(=O)[C@H](Cc1c[nH]c2ccccc12)NC(=O)[C@H](CCC(N)=O)NC(=O)[C@@H](NC(=O)[C@H](Cc1ccccc1)NC(=O)[C@H](CC(=O)O)NC(=O)[C@H](CCC(N)=O)NC(=O)[C@H](C)NC(=O)[C@H](CCCN=C(N)N)NC(=O)[C@H](CCCN=C(N)N)NC(=O)[C@H](CO)NC(=O)[C@H](CC(=O)O)NC(=O)[C@H](CC(C)C)NC(=O)[C@H](Cc1ccc(O)cc1)NC(=O)[C@H](CCCN=C(N)N)NC(=O)[C@H](CO)NC(=O)[C@H](Cc1ccc(O)cc1)NC(=O)[C@H](CC(=O)O)NC(=O)[C@H](CO)NC(=O)[C@@H](NC(=O)[C@H](Cc1ccccc1)NC(=O)[C@@H](NC(=O)[C@@H](C)NC(=O)[C@H](CCC(N)=O)NC(=O)[C@H](CO)NC(=O)[C@@H](N)Cc1c[nH]cn1)[C@@H](C)O)[C@@H](C)O)C(C)C)C(=O)N[C@@H](CC(N)=O)C(=O)N[C@H](C(=O)O)[C@@H](C)O,198,174,44,,,,,,
CSCC[C@H](NC(=O)[C@H](CC(C)C)NC(=O)[C@H](Cc1c[nH]c2ccccc12)NC(=O)[C@H](CCC(N)=O)NC(=O)[C@@H](NC(=O)[C@H](Cc1ccccc1)NC(=O)[C@H](CC(=O)O)NC(=O)[C@H](CCC(N)=O)NC(=O)[C@H](C)NC(=O)[C@H](CCCN=C(N)N)NC(=O)[C@H](CCCN=C(N)N)NC(=O)[C@H](CO)NC(=O)[C@H](CC(=O)O)NC(=O)[C@H](CC(C)C)NC(=O)[C@H](Cc1ccc(O)cc1)NC(=O)[C@H](CCCN=C(N)N)NC(=O)[C@H](CO)NC(=O)[C@H](Cc1ccc(O)cc1)NC(=O)[C@H](CC(=O)O)NC(=O)[C@H](CO)NC(=O)[C@@H](NC(=O)[C@H](Cc1ccccc1)NC(=O)[C@@H](NC(=O)[C@@H](C)NC(=O)[C@H](CCC(N)=O)NC(=O)[C@H](CO)NC(=O)[C@H](N)Cc1ccc(Cl)cc1)[C@@H](C)O)[C@@H](C)O)C(C)C)C(=O)N[C@@H](CC(N)=O)C(=O)N[C@H](C(=O)O)[C@@H](C)O,158,,9,176,,,,,
CSCC[C@H](NC(=O)[C@H](CC(C)C)NC(=O)[C@H](Cc1c[nH]c2ccccc12)NC(=O)[C@H](CCC(N)=O)NC(=O)[C@@H](NC(=O)[C@H](Cc1ccccc1)NC(=O)[C@H](CC(=O)O)NC(=O)[C@H](CCC(N)=O)NC(=O)[C@H](C)NC(=O)[C@H](CCCN=C(N)N)NC(=O)[C@H](CCCN=C(N)N)NC(=O)[C@H](CO)NC(=O)[C@H](CC(=O)O)NC(=O)[C@H](CC(C)C)NC(=O)[C@H](Cc1ccc(O)cc1)NC(=O)[C@H](CCCN=C(N)N)NC(=O)[C@H](CO)NC(=O)[C@H](Cc1ccc(O)cc1)NC(=O)[C@H](CC(=O)O)NC(=O)[C@H](CO)NC(=O)[C@@H](NC(=O)[C@H](Cc1ccccc1)NC(=O)[C@@H](NC(=O)CNC(=O)[C@H](CCC(N)=O)NC(=O)[C@H](CO)NC(=O)[C@@H](N)Cc1ccccc1)[C@@H](C)O)[C@@H](C)O)C(C)C)C(=O)N[C@@H](CC(N)=O)C(=O)N[C@H](C(=O)O)[C@@H](C)O (H-FSQGTFTSDYSRYLDSRRAQDFVQWLMNT-OH),183,161,31,,,,,,
CSCC[C@H](NC(=O)[C@H](CC(C)C)NC(=O)[C@H](Cc1c[nH]c2ccccc12)NC(=O)[C@H](CCC(N)=O)NC(=O)[C@@H](NC(=O)[C@H](Cc1ccccc1)NC(=O)[C@H](CC(=O)O)NC(=O)[C@H](CCC(N)=O)NC(=O)[C@H](C)NC(=O)[C@H](CCCN=C(N)N)NC(=O)[C@H](CCCN=C(N)N)NC(=O)[C@H](CO)NC(=O)[C@H](CC(=O)O)NC(=O)[C@H](CC(C)C)NC(=O)[C@H](Cc1ccc(O)cc1)NC(=O)[C@H](CCCN=C(N)N)NC(=O)[C@H](CO)NC(=O)[C@H](Cc1ccc(O)cc1)NC(=O)[C@H](CC(=O)O)NC(=O)[C@H](CO)NC(=O)[C@@H](NC(=O)[C@H](Cc1ccccc1)NC(=O)[C@@H](NC(=O)CNC(=O)[C@H](CCC(N)=O)NC(=O)[C@@H](N)CO)[C@@H](C)O)[C@@H](C)O)C(C)C)C(=O)N[C@@H](CC(N)=O)C(=O)N[C@H](C(=O)O)[C@@H](C)O (H-SQGTFTSDYSRYLDSRRAQDFVQWLMNT-OH),,,4,,186,165,,,
GLUCAGON,,,100,,,,100,186 mg 100ml-1 [middle of 4 runs],213 mg 100ml-1 [middle of 5 runs]
